Results from ChEMBL document CHEMBL2150936, “Anticancer activity of small amphipathic β²,²-amino acid derivatives” (Eur J Med Chem, 2012).

Tests used:
Ramos [1] = experiment: Cytotoxicity against human Ramos cells after 4 hrs by MTT assay; type: functional, cell-based
In short: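 Ramos Burkitt's lymphoma cells, kept in suspension in RPMI 1640 with 10% FBS, were seeded at 4 × 10^5 cells/ml in serum-free RPMI 1640. Compounds in RPMI-1640 were added immediately, then 4 h at 37 °C, 5% CO2. MTT was added for a further 2 h, formazan dissolved in acidic isopropanol (0.04 N HCl), and A590 read. Survival was calculated against untreated medium control; 1% Triton X-100 served as positive control.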

MRC5 = experiment: Cytotoxicity against human MRC5 cells after 4 hrs by MTT assay; type: cell-based; conditions: MRC5, 4 h
In short: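 MRC-5 embryonic lung fibroblast monolayers in MEM with 10% FBS were seeded at 1 × 10^5 cells/ml, grown overnight, then medium was replaced with compound solution. Exposure was 4 h at 37 °C, 5% CO2, then MTT for 2 h. Formazan was dissolved in acidic isopropanol (0.04 N HCl) and absorbance read at 590 nm. Background-corrected viability was taken relative to medium-only control, with Triton X-100 as positive control.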

Ramos [2] = experiment: Selectivity index, ratio of EC50 for human RBC to IC50 for human Ramos cells; type: functional
In short: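 Ramos IC50 came from a 4 h MTT assay: cells at 4 × 10^5 cells/ml in serum-free RPMI-1640, compounds added at once, 37 °C, 2 h MTT, read at 590 nm. RBC EC50 came from hemoglobin release at 405 nm: 1% v/v washed human erythrocytes in PBS, 1 h at 37 °C, Triton X-100 reference. SI = RBC EC50 / Ramos IC50.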

Ramos [3] = experiment: Selectivity index, ratio of EC50 for human MRC5 cells to IC50 for human Ramos cells; type: functional
In short: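 Ramos cells were seeded at 4 × 10^5 cells/ml in serum-free RPMI-1640, and compounds in RPMI-1640 were added at once. MRC-5 fibroblasts were seeded at 1 × 10^5 cells/ml in MEM with 10% FBS, grown overnight, and the medium was then replaced with compound. Both were incubated 4 h at 37 °C, 5% CO2, then given MTT for 2 h. Formazan was dissolved in acidic isopropanol and read at 590 nm. Survival was expressed relative to the untreated medium control. SI = MRC-5 EC50 / Ramos IC50.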

[4] = Hemolytic activity in human RBC assessed as hemoglobin release; type: ADME, cell-based, Erythrocyte
In short: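 Heparinized human blood was washed three times in PBS pre-warmed to 37 °C to remove plasma. Compounds were dissolved in PBS and mixed with the RBCs to a final 1% v/v erythrocytes. Samples were incubated for 1 h at 37 °C with agitation, then centrifuged. Hemoglobin release was read at 405 nm, relative to 0.1% v/v Triton X-100 (positive control) and PBS (negative control).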

[5] = Homo sapiens, Erythrocyte, read-out: EC50

SMILES | IC50 (Ramos [1]) | EC50 (MRC5) | Selectivity Index (Ramos [2]) | Selectivity Index (Ramos [3]) | EC50 [4, 5] | EC50 ([4]; erythrocyte)
NCCNC(=O)C(CN)(Cc1ccc(C(F)(F)F)cc1)Cc1ccc(C(F)(F)F)cc1 | 7.1 µM | 17.8 µM | 60 | 2.5 |  | 
CN1CCN(C(=O)C(CN)(Cc2ccc3ccccc3c2)Cc2ccc3ccccc3c2)CC1 | 14 µM | 41 µM | 22 | 2.9 |  | 
CN(C)CCNC(=O)C(CN)(Cc1ccc(C(F)(F)F)cc1)Cc1ccc(C(F)(F)F)cc1 | 11.4 µM | 47 µM | 41 | 4.1 |  | 
CN(C)CCNC(=O)C(CN)(Cc1ccc2ccccc2c1)Cc1ccc2ccccc2c1 | 6.6 µM | 4.9 µM | 33 | 0.7 | 217 µM | 
N=C(N)NCCC[C@H](NC(=O)C(CN)(Cc1ccc(C(F)(F)F)cc1)Cc1ccc(C(F)(F)F)cc1)C(N)=O | > 254 µM | > 634 µM |  |  | 990 µM | 
CC(C)(C)c1ccc(CC(CNC(=N)N)(Cc2ccc(C(C)(C)C)cc2)C(=O)NCCCNC(=N)N)cc1 | 63 µM | 64 µM |  | 1 |  | ND(Insoluble)
N=C(N)NCCC[C@H](NC(=O)C(CN)(Cc1ccc2ccccc2c1)Cc1ccc2ccccc2c1)C(N)=O | 107 µM | 552 µM | 4 | 5.2 | 425 µM | 
NCCCNC(=O)C(CN)(Cc1ccc2ccccc2c1)Cc1ccc2ccccc2c1 | 4.3 µM | 6.6 µM | 104 | 1.5 | 447 µM | 
CN1CCN(C(=O)C(CN)(Cc2ccc(C(C)(C)C)cc2)Cc2ccc(C(C)(C)C)cc2)CC1 | 6.1 µM | 16.6 µM | 57 | 2.7 | 349 µM | 
N=C(N)NCCCNC(=O)C(CNC(=N)N)(Cc1ccc2ccccc2c1)Cc1ccc2ccccc2c1 | 79 µM | 760 µM |  | 9.6 |  | ND(Insoluble)
CN(C)CCOC(=O)C(CN)(Cc1ccc2ccccc2c1)Cc1ccc2ccccc2c1 | 3.1 µM | 12.7 µM | 148 | 4.1 | 458 µM | 
CN(C)CCNC(=O)C(CN)(Cc1ccc(C(C)(C)C)cc1)Cc1ccc(C(C)(C)C)cc1 | 28 µM | 49 µM | 9.8 | 1.8 |  | 
CN(C)CCN1CCN(C(=O)C(CN)(Cc2ccc(C(C)(C)C)cc2)Cc2ccc(C(C)(C)C)cc2)CC1 | 5.2 µM | 12 µM | 65 | 2.3 | 337 µM | 
CN(C)CCOC(=O)C(CN)(Cc1ccc(C(F)(F)F)cc1)Cc1ccc(C(F)(F)F)cc1 | 2.3 µM | 8.2 µM | 190 | 3.6 | 437 µM | 
CN(C)CCOC(=O)C(CN)(Cc1ccc(C(C)(C)C)cc1)Cc1ccc(C(C)(C)C)cc1 | 31 µM | 90 µM | 1.7 | 2.9 | 52 µM | 
CC(C)(C)c1ccc(CC(CN)(Cc2ccc(C(C)(C)C)cc2)C(=O)NCCCN)cc1 | 14.4 µM | 35 µM | 17.6 | 2.4 | 254 µM | 
CN(C)CCN1CCN(C(=O)C(CN)(Cc2ccc3ccccc3c2)Cc2ccc3ccccc3c2)CC1 | 7.2 µM | 18.5 µM | 57 | 2.6 | 409 µM | 
N=C(N)NCCCNC(=O)C(CNC(=N)N)(Cc1ccc(C(F)(F)F)cc1)Cc1ccc(C(F)(F)F)cc1 | 78 µM | 171 µM |  | 2.2 |  | ND(Insoluble)
CN(C)CCN1CCN(C(=O)C(CN)(Cc2ccc(C(F)(F)F)cc2)Cc2ccc(C(F)(F)F)cc2)CC1 | 19 µM | 69 µM | 58 | 3.6 | 1120 µM | 
CC(C)(C)c1ccc(CC(CN)(Cc2ccc(C(C)(C)C)cc2)C(=O)N[C@@H](CCCNC(=N)N)C(N)=O)cc1 | 136 µM | 158 µM | >4.8 | 1.2 | > 654 µM | 
CN1CCN(C(=O)C(CN)(Cc2ccc(C(F)(F)F)cc2)Cc2ccc(C(F)(F)F)cc2)CC1 | 27 µM | 182 µM | 19.6 | 6.7 | 526 µM | 
NCCCNC(=O)C(CN)(Cc1ccc(C(F)(F)F)cc1)Cc1ccc(C(F)(F)F)cc1 | 11 µM | 30 µM | 72 | 2.8 | 790 µM | 
CC(C)(C)c1ccc(CC(CN)(Cc2ccc(C(C)(C)C)cc2)C(=O)NCCN)cc1 | 10.6 µM | 6.1 µM | 1.7 | 0.6 | 18 µM | 
